Results: ChEMBL document CHEMBL2021916, “Aflaquinolones A-G: secondary metabolites from marine and fungicolous isolates of Aspergillus spp” (J Nat Prod, 2012)

What was measured:
[1] = Cytotoxicity against human Hep3B cells after 48 hrs by EZ-CyTox enhanced cell viability assay; assay type: functional, cell-based, Hep 3B2
How it was run: (§1)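 Seeding densities: K562 3 × 10⁴, B16F10 3 × 10³, HL-60 1 × 10⁵, MDA-MB-231 5 × 10³ and Hep3B 5 × 10³ cells per well. Cells were exposed for 48 h to test compounds supplied as DMSO solutions. Viability was read with the EZ-CyTox enhanced cell viability kit as absorbance at 450 nm.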

[2] = system: MDA-MB-231; assay: Cytotoxicity against human MDA-MB-231 cells after 48 hrs by EZ-CyTox enhanced cell viability assay; assay type: functional, cell-based; conditions: MDA-MB-231, 48 h; how it was run: as §1
[3] = system: B16-F10; assay: Cytotoxicity against mouse B16F10 cells after 48 hrs by EZ-CyTox enhanced cell viability assay; assay type: functional, cell-based; conditions: B16-F10, 48 h; how it was run: as §1
[4] = system: K562; assay: Cytotoxicity against human K562 cells after 48 hrs by EZ-CyTox enhanced cell viability assay; assay type: functional, cell-based; conditions: K562, 48 h; how it was run: as §1
[5] = system: HL-60; assay: Cytotoxicity against human HL60 cells after 48 hrs by EZ-CyTox enhanced cell viability assay; assay type: functional, cell-based; conditions: HL-60, 48 h; how it was run: as §1

Measured: IC50

O=C1Nc2ccccc2[C@@](O)(c2ccccc2)[C@H]1O [AFLAQUINOLONE G]
> 80 µM: [1] | [2] | [3] | [4] | [5]

CO[C@@H]1C(=O)Nc2ccc(/C=C/[C@@]3(C)CCC(=O)[C@H](C)C3)c(O)c2[C@@]1(O)c1ccccc1 [AFLAQUINOLONE C]
> 80 µM: [1] | [2] | [3] | [4] | [5]

CO[C@@H]1C(=O)Nc2ccc(/C=C/[C@]3(C)CC[C@@H](O)[C@@H](C)C3)c(O)c2[C@@]1(O)c1ccccc1 [AFLAQUINOLONE B]
> 80 µM: [1] | [2] | [3] | [4] | [5]

O=C1Nc2ccccc2[C@@](O)(c2ccccc2)[C@@H]1O [AFLAQUINOLONE F]
> 80 µM: [1] | [2] | [3] | [4] | [5]

CO[C@@H]1C(=O)Nc2ccc(/C=C/[C@]3(C)CCC(=O)[C@@H](C)C3)c(O)c2[C@@]1(O)c1ccccc1 [AFLAQUINOLONE A]
> 80 µM: [1] | [2] | [3] | [4] | [5]

CO[C@@H]1C(=O)Nc2cccc(O)c2[C@@]1(O)c1ccccc1 [AFLAQUINOLONE E]
> 80 µM: [1] | [2] | [3] | [4] | [5]
